Bioassay records as filed in PubChem BioAssay.
STEP inh: STEP (human) phosphatase inhibition; recombinant STEP, OMFP fluorogenic substrate, fluorescence; inhibition, % at 20 µM; 360,000 compounds, 0.25% hits; AID 588621;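 active means inhibition at 20 µM, scaled per plate between control wells, above about 37%, limit read from the data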;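 further: 0% = DMSO with enzyme and substrate and 100% = substrate only without enzyme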
Target sequence (P54829 whole entry, looked up): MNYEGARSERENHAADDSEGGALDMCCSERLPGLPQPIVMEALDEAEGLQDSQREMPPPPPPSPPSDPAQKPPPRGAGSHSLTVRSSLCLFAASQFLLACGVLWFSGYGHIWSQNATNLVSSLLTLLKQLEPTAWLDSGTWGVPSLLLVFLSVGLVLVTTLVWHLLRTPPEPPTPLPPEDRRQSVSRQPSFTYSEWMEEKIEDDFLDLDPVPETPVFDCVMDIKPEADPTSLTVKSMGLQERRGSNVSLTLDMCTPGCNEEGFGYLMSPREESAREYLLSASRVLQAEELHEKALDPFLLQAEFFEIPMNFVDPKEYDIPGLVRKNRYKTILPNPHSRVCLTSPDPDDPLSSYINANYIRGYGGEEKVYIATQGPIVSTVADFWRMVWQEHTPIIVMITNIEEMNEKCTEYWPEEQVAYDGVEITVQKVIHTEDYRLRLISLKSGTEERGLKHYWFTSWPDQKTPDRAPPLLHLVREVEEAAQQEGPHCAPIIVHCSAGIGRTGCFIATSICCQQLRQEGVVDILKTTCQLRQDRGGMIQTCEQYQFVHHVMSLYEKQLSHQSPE
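Material: STEP (striatal-enriched tyrosine phosphatase) enzyme, cell-free | Medium: 50 mM Bis-Tris pH 6.0 with 2.5 mM DTT and 0.005% Tween 20 | Read-out: Percent inhibition scaled to no-enzyme and uninhibited-enzyme controls, plate-pattern corrected | Signal: Fluorescence read at 480 nm ex / 540 nm em | Times: 20 min reaction, room temperature, in the dark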
Scp1 inh: Scp-1 (human) phosphatase inhibition; Q9GZU7; Recombinant Scp1, phosphopeptide, malachite green phosphate absorbance; inhibition, % at 20 µM; 340,000 compounds, 0.88% hits; AID 493091;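 active means inhibition above about 50% at 20 µM, limit read from the data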;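 further: plate controls were DMSO wells with enzyme for no effect and wells lacking enzyme for full effect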
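System: SCP-1 catalytic domain; Reagent: Phospho 17-mer peptide substrate; Doses: one concentration, 20 µM, with 1.0% DMSO; Incubation: 45 min room-temperature reaction, 5 min colour, 30 min stabiliser; Signal: Phosphate-binding colour reagent, absorbance read at 630 nm.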
LMPTP inh: blocks human LMPTP phosphatase; recombinant LMPTP-A, OMFP fluorogenic substrate, fluorescence intensity; inhibition, % at 20 µM; 360,000 compounds, 0.22% hits;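 active means compounds that cut the enzyme signal by at least half of the control window in the single-dose screen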;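 further: plate controls were DMSO wells with enzyme plus substrate for no effect and substrate without enzyme for full effect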
Target sequence (P24666 whole entry, looked up): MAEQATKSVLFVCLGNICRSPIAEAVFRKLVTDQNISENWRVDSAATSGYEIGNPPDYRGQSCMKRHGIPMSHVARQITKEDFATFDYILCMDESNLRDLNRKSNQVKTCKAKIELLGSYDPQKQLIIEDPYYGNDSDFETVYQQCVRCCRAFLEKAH
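material = LMPTP-A | quantity = 0.625 nM enzyme | reagent = OMFP substrate, 400 µM final | buffer or medium = Bis-Tris pH 6.0, DTT, detergent | detection = endpoint fluorescence intensity from OMFP dephosphorylation | dosing = single 20 µM dose | read-out basis = % inhibition relative to no-enzyme and uninhibited control wells | control set = no-enzyme and uninhibited controls | timing = 50 min at room temperature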
SUMO1 PPI mod: modulators of human SUMO1-mediated protein-protein interactions; P63165; SUMO1 binding to a labelled peptide, TR-FRET, 1 h; 360,000 compounds, 0.33% hits; inhibition, % at 20 µM; in the data active means inhibition above about 37%
DNMT1 block: DNMT1 (human) enzyme inhibition. 360,000 compounds, 0.83% hits. DNMT1 molecular beacon, Hinp1I cleavage, fluorescence. inhibition (reported as % activation of signal), % at 10 µM; in the data active means inhibition above about 50%
Scp-1 conf: Scp-1 (human) inhibition, single-dose confirmed. shares compounds with Scp1 inh. AID 540281. inhibition, % at 20 µM. 2,500 compounds, 61% hits. recombinant SCP-1 catalytic domain, phosphate release, malachite green absorbance;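 further: plate controls were DMSO with enzyme for no effect and buffer wells lacking enzyme for full effect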
Scp-1 MG ctr: colorimetric interference in Scp-1 counter-screen; shares compounds with Scp1 inh; Colorimetric interference counterscreen, malachite green absorbance 630 nm; apparent inhibition (interference), % at 20 µM; 2,500 tested, under 10 active; AID 540313;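 further: compounds added after enzyme reaction finished so only phosphate colour detection is probed; plate controls were DMSO wells with completed Scp-1 reaction for no effect and substrate wells lacking enzyme for full effect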
Scp-1 Tm shift: validation of human Scp-1 inhibitors by thermal shift binding; shares compounds with Scp1 inh; 1,500 compounds, 25% hits; thermal shift relative to vanadate control, % at 40 µM; Recombinant SCP1, Sypro Orange thermal shift Tm;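 active means substances whose mean melting-temperature shift, as a percentage of the reference inhibitor's shift, reaches about 5.3%, limit read from the data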;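 further: 0% = Tm of DMSO wells and 100% = Tm with sodium orthovanadate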
Starred values were filed as active, the others as inactive; · = no result given. Rows were chosen to be rich in hits. Some 1.7% of all compounds tested hit in one or more screens of this group.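 How the source made its calls, unless noted: active means inhibition of at least 30% at 20 µM; inactive means the rest.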

SMILES	STEP inh	Scp1 inh	LMPTP inh	SUMO1 PPI mod	DNMT1 block	Scp-1 conf	Scp-1 MG ctr	Scp-1 Tm shift
Cc1ccccc1NC(=O)Cc1nnc(SCC(=O)NC2CCCCC2)n1C	1.2	-7.7	-0.8	1.2	-1.4	·	·	·
COc1ccc(F)cc1S(=O)(=O)NCC(c1ccco1)N1CCc2ccccc2C1 (centres undefined)	-2.9	-4.8	0.9	0.3	2.8	·	·	·
COc1ccc(-n2nnnc2C(c2ccccc2OC(F)(F)F)N2CCN(C/C=C/c3ccccc3)CC2)cc1 (centres undefined)	0.6	·	5.6	-0.3	-7.2	·	·	·
CC[n+]1c(/C=C/Nc2ccccc2)sc2ccccc21	1.2	109.2*	-1.6	-13.5	6.8	13.6	-13.4	·
CCOC(=O)C(C(=O)Nc1ccccn1)C1CCCCC1 (centres undefined)	4.2	50.3*	-0.3	-2.5	-1.8	76.7*	-10.1	-3.9
Cc1ccc(Cl)cc1N1CCN(C(=O)c2noc(C(C)C)c2[N+](=O)[O-])CC1	2.6	-3.4	1.5	-3.5	1.1	·	·	·
COc1cc2c(C#CCO)c(-c3ccc(C#N)cc3)oc(=O)c2cc1OC	25.2	66.9*	3.7	62.2*	-27.7	32.6*	6.4	5.2
CCC(NS(=O)(=O)c1ccc2c(c1)NC(=O)C(C)C(=O)N2)c1cccs1 (centres undefined)	1.2	2.4	-1.0	2.0	3.7	-1.8	-16.1	·
COc1cc(C(=O)OC(C)C(=O)NC2CCCCC2C)c([N+](=O)[O-])cc1OC (centres undefined)	-2.5	7.9	0.2	-13.6	1.8	·	·	·
O=C(N/N=C/c1cc2c(cc1Br)OCO2)c1cc2ccccc2o1	1.7	57.8*	2.7	4.1	-0.1	24.9	-3.2	·
c1ccc(-c2cn3ccccc3n2)cc1	-0.9	-3.8	3.4	0.0	2.7	·	·	·
CCOc1ccc(S(=O)(=O)Nc2ccc(C(=O)N3CCCC3)cc2)cc1C(N)=O	-0.1	-2.4	-0.7	-3.6	1.5	·	·	·
Cc1ccn2c(=O)nc(SCC(=O)NCc3ccccc3)nc2c1	-0.9	86.6*	16.0	10.2	2.5	60.8*	-12.9	5.7*
CSc1nc2c(=S)[nH]c(=S)[nH]c2s1	7.3	·	2.3	-0.4	-3.3	·	·	·
C[N+]1(CCOS(=O)C23CC4CC(CC(C4)C2)C3)CCOCC1 (centres undefined)	-2.9	105.0*	-2.3	2.8	-0.5	-5.3	-6.8	·
CCOC(=O)[C@]12CCCC=C1N(Cc1ccccc1)C(=O)[C@H](CC(=O)N1CCOCC1)C2	·	·	-0.2	-2.2	·	·	·	·
Cc1ccc(S(=O)(=O)NN2C(=O)/C(=C/c3ccc(C(=O)O)cc3)SC2=S)cc1	3.0	63.7*	1.9	-13.4	-0.2	4.5	-11.5	·
COc1ccc(NS(=O)(=O)c2ccc(O)c(C(=O)OCC(=O)N3CCCCC3)c2)cc1	-1.5	-3.6	-0.3	10.5	4.2	·	·	·
Cc1ccc(-c2[nH]c3cc(C(N)=O)ccc3c(=O)c2O)cc1	5.1	-2.3	0.6	-21.5	3.8	·	·	·
O=C(O)C1OCC2(CO1)COC(C(=O)O)OC2 (centres undefined)	-0.6	-2.7	-0.6	-0.1	6.1	·	·	·
O=C(CSc1nncs1)Nc1ccc(N2CCCCC2)cc1	-3.7	-9.0	-0.8	-0.2	0.4	·	·	·
N=C1/C(=C\c2ccc(Br)o2)C(=O)N=C2SC(CC(=O)N3CCOCC3)=NN12	4.0	78.0*	2.3	27.5	47.4	36.3*	-18.1	6.8*
CCC[N+]1(CC#CC2(O)CCCCC2)CCOCC1	-2.9	58.7*	-0.6	-2.5	3.0	76.7*	-22.4	-6.0
CC(C)N(C(=O)CSc1nnc(-c2ccc3c(c2)OCO3)n1C)C(C)C	-1.1	55.0*	0.5	-3.2	0.2	-23.7	-18.9	·
CC[C@H](C)NC(=O)c1ccc(Cn2c(=S)[nH]c3c([nH]c4ccc(OC)cc43)c2=O)cc1	2.5	57.0*	-0.5	11.1	43.6	43.1*	-4.3	-17.0
SMILES	STEP inh	Scp1 inh	LMPTP inh	SUMO1 PPI mod	DNMT1 block	Scp-1 conf	Scp-1 MG ctr	Scp-1 Tm shift
CCOC(=O)/C=C1\CN(Cc2cc(OC)c(OC)c(OC)c2)S(=O)(=O)c2ccc(C(F)(F)F)cc21	0.5	87.9*	3.1	0.2	9.3	57.4*	-24.1	0.2
COc1ccc(S(=O)(=O)NNC(=S)NCCc2ccccc2)c(OC)c1	2.0	-7.2	-0.4	0.4	1.2	·	·	·
Cn1nc2c(c1C(=O)N1CCCC(C(=O)c3cc(F)ccc3F)C1)CCCC2 (centres undefined)	-1.9	-1.7	-2.1	2.3	5.3	·	·	·
Nc1ccc2cccc(O)c2c1	1.5	55.9*	16.7	16.7	48.9	53.8*	-6.5	12.6*
CCOC(=O)c1ccc(NC(=O)CSc2nnc(-c3cccs3)n2C)cc1	-0.5	105.0*	-1.3	0.1	2.7	-2.5	-5.7	·
CC(C(=O)NCCC1=CCCCC1)c1ccc([N+](=O)[O-])cc1 (centres undefined)	-0.3	-10.4	-1.4	-12.7	2.5	·	·	·
COc1cccc(/C=C2\SC(=S)N(CCCC(=O)Nc3cccc(C(=O)O)c3)C2=O)c1	1.0	·	-0.6	-19.5	0.7	·	·	·
Cc1cc(Cl)ccc1OCC(=O)N[C@@H](Cc1ccccc1)c1nc2ccccc2[nH]1	1.4	85.7*	-1.7	-2.8	6.9	36.2*	-9.8	-24.2
C=CCN(CC=C)S(=O)(=O)c1ccc(F)cc1	0.7	-6.2	-2.2	-1.3	-0.1	·	·	·
C=CCn1c(=NC(=O)c2sc3ccccc3c2Cl)sc2cc(S(N)(=O)=O)ccc21	2.5	88.2*	38.5	-2.4	33.1	78.2*	-9.0	-16.2
CCCCNc1nnc(Cc2ccc(Cl)cc2)c(=O)[nH]1	27.8	96.6*	5.0	8.5	29.8	75.8*	-10.9	-2.3
COCCN(C(=O)c1cc(-c2ccco2)nc2ccccc12)c1c(N)n(Cc2ccccc2)c(=O)[nH]c1=O	5.2	64.1*	14.1	-3.8	22.0	57.7*	-18.6	-2.6
O=C(O)c1ccc(COc2ccccc2/C=C2\NC(=O)N(Cc3ccc(F)cc3)C2=O)cc1	1.7	63.0*	0.6	-9.8	3.0	66.3*	-10.4	2.8
CCOc1ccc(C(=O)Nc2cccc(-c3nc4cccnc4o3)c2)cc1Cl	2.5	82.5*	5.9	9.6	-1.6	10.0	-4.3	·
COc1ccc(OC)c(C(=O)CN2CCN(S(=O)(=O)c3ccc(Br)cc3)CC2)c1	6.7	-1.2	-4.9	-0.5	-5.2	·	·	·
O=C(CN1C(=O)CCSc2ccc(S(=O)(=O)N3CCOCC3)cc21)Nc1ccccc1Cl	6.4	60.5*	3.7	2.2	6.9	46.1*	-7.6	-2.0
